{"source": "ChEMBL document CHEMBL1122737", "about": "“5-[(Aminoalkyl)amino]-substituted anthra[1,9-cd]pyrazol-6(2H)-ones as novel anticancer agents. Synthesis and biological evaluation” (1984)", "key": {"[1]": {"test": "In vivo antitumor activity at a single dose of 2.5 mg/kg & 7.5 mg/kg total against mammary adenocarcinoma 16C"}, "[2]": {"test": "Compound was evaluated in vivo for the antitumor activity at a dose of 2.5 mg/kg & 7.5 mg/kg against mammary adenocarcinoma 16C to assess tumor growth delay (T-C)", "type": "functional, Mus musculus", "procedure,_shortened": "(§1)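 Mammary adenocarcinoma 16C is implanted sc in mice on day 0. Treatment is iv on days 1, 5 and 9, with dose per injection and total. Tumors are measured in two dimensions three times weekly to give growth delay (T − C, days) and gross log kill. Cured mice are excluded from these calculations.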"}, "P388 [3]": {"test_system": "P388", "test": "In vivo antitumor activity against P388 leukemia cells at a dose of 1.5 mg/kg as a single injection and 3 mg/kg as a total", "type": "functional, Mus musculus", "procedure,_shortened": "(§2)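 Murine P388 leukemia, drug given ip on a q04d × 02 schedule (a slightly modified NCI protocol). Dose is listed per injection and as a total. Read-out is % T/C survival. Mice alive at 30 days count as cured and are left out of % T/C. Cured/tested counts are reported.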"}, "P388 [4]": {"test_system": "P388", "test": "In vivo antitumor activity against P388 leukemia cells at a dose of 0.75 mg/kg as a single injection and 1.5 mg/kg as a total", "type": "functional, Mus musculus", "procedure,_shortened": "as §2"}, "[5]": {"test": "In vivo antitumor activity at a single dose of 1.25 mg/kg & 3.75 mg/kg total against mammary adenocarcinoma 16C"}, "[6]": {"test": "Compound was evaluated in vivo for the antitumor activity at a dose of 1.25 mg/kg & 3.75 mg/kg against mammary adenocarcinoma 16C to assess tumor growth delay (T-C).", "type": "functional, Mus musculus", "procedure,_shortened": "as §1"}, "P388 [7]": {"test_system": "P388", "test": "in vivo for the antitumor activity against P388 leukemia cells at a dose of 100 mg/kg (single injection) and 200 mg/kg (Total)", "type": "functional, Mus musculus", "procedure,_shortened": "as §2"}, "P388 [8]": {"test_system": "P388", "test": "Evaluated in vivo for the antitumor activity against P388 leukemia cells at a dose of 50 mg/kg (single injection) and 100 mg/kg (Total )", "type": "functional, Mus musculus", "procedure,_shortened": "as §2"}, "P388 [9]": {"test_system": "P388", "test": "In vivo antitumor activity against P388 leukemia cells at a dose of 12.5 mg/kg (single injection) and 25 mg/kg (Total )", "type": "functional, Mus musculus", "procedure,_shortened": "as §2"}, "[10]": {"test": "In vivo antitumor activity at a single dose of 6.5 mg/kg & 18.8 mg/kg total against mammary adenocarcinoma 16C to assess tumor growth delay (T-C)", "type": "functional, Mus musculus", "procedure,_shortened": "as §1"}, "[11]": {"test": "In vivo antitumor activity at a single dose of 12.5 mg/kg & 37.5 mg/kg total against mammary adenocarcinoma 16C to assess tumor growth delay (T-C)", "type": "functional, Mus musculus", "procedure,_shortened": "as §1"}, "[12]": {"test": "In vivo antitumor activity at a single dose of 6.5 mg/kg & 18.8 mg/kg total against mammary adenocarcinoma 16C", "type": "functional, Mus musculus", "procedure,_shortened": "(§3)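 Mice were inoculated sc with mammary adenocarcinoma 16C on day 0 and given the agent (as the dihydrochloride salt) iv on days 1, 5 and 9. Tumors were measured in two dimensions three times weekly. Tumor growth delay (T − C, days) and gross log kill were derived, with cured mice excluded from these calculations.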"}, "P388 [13]": {"test_system": "P388", "test": "In vivo antitumor activity against P388 leukemia cells at a dose of 25 mg/kg as a single injection and 50 mg/kg as a total", "type": "functional, Mus musculus", "procedure,_shortened": "as §2"}, "L1210": {"test_system": "L1210", "test": "Antitumor activity against L1210 lymphocytic cells in vitro", "type": "functional", "conditions": "Mus musculus, read-out: ID50 (the source's name)"}, "[14]": {"test": "In vivo antitumor activity at a single dose of 12.5 mg/kg & 37.5 mg/kg total against mammary adenocarcinoma 16C", "type": "functional, Mus musculus", "procedure,_shortened": "as §3"}}}
{"smiles": "O=C1c2c(O)ccc(O)c2C(=O)c2c(NCCNCCO)ccc(NCCNCCO)c21", "note": "[MITOXANTRONE]", "values": [{"measurement": "Gross kill", "setting": "[1]", "result": 1.1}, {"measurement": "T-C", "setting": "[2]", "result": 4.1, "unit": "days"}, {"measurement": "T/C", "setting": "P388 [3]", "result": 278, "unit": "%"}, {"measurement": "T/C", "setting": "P388 [4]", "result": 231, "unit": "%"}, {"measurement": "Gross kill", "setting": "[5]", "result": 0.8}, {"measurement": "T-C", "setting": "[6]", "result": 3, "unit": "days"}]}
{"smiles": "O=C1c2cccc(O)c2-c2nn(CCNCCO)c3ccc(NCCNCCO)c1c23", "values": [{"measurement": "T/C", "setting": "P388 [7]", "result": 221, "unit": "%"}, {"measurement": "T/C", "setting": "P388 [8]", "result": 172, "unit": "%"}]}
{"smiles": "O=C1c2c(O)cccc2-c2nn(CCNCCO)c3ccc(NCCNCCO)c1c23", "note": "[LOSOXANTRONE]", "values": [{"measurement": "T/C", "setting": "P388 [9]", "result": 219, "unit": "%"}, {"measurement": "T-C", "setting": "[10]", "result": 7, "unit": "days"}, {"measurement": "T-C", "setting": "[11]", "result": 11.4, "unit": "days"}, {"measurement": "Gross log kill", "setting": "[12]", "result": 1.9}, {"measurement": "T/C", "setting": "P388 [13]", "result": 248, "unit": "%"}, {"measurement": "IC50", "setting": "L1210", "result": 5.13, "unit": "nM"}, {"measurement": "Gross log kill", "setting": "[14]", "result": 3.1}]}
